Sequences and labels used below:
B1: tRNA (parent)
chain: GUUCCGUUGGCGUAAUGGUAACGCGUCUCCCUCCUAAGGAGAAGACUGCGGGUUCGAGUCCCGUACGGAACG

This sample holds only a part of the variants without activity. A value given as a limit tells only on which side of the number the result lay.

The variants in the data set derive from B1. The experiment in a line: yeast fitness relative to wild type (ratio to wild type); higher = fitter; tRNA-Arg(CCU), competitive growth, 37 C, YPD. Put shortly:
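Genotype frequency changes were the basis for Darwinian fitness relative to wild type. The frequencies came from 100-nucleotide paired-end sequencing of gene amplicons from the start population and each end population of pooled yeast strains with tRNA-Arg(CCU) gene variants at the native locus. Competition ran in YPD at 37°C for 24 hours in six replicates, genotypes needed ≥ 100 starting reads, and estimates < 0.5 were set to 0.5.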
Turning to GUUCCGUUGGCGUAAUGGUAACGCGACUCCCUCCUAAGGAGAAGACGGGGGGUUCGAGUCCCGUACGGCACG, the yeast fitness was at most 0.5.

Regarding GUUCCGUUGGCGUAAUGGUAACGCGCCUCCCUCCUAAGGAGAUGACUGCGGGUUCGAGUCCCGUACGGAACG, the yeast fitness is 0.884.

As for GUUCCGUUGGCGUAAUGGUAACGCGCCUCCCUCCUAUGGAGAAGACUGCGGGUUCGGGUCCCGUACGGAACG, the yeast fitness came out at 0.658.

On to GUUCCGUUGGCGUAAUGGUAACGCGACUCCCUCCUAAGGAGAAGACUGCGGGUCCGAGUCCCGUACGGAACG, for which the yeast fitness stood at 0.817.

Consider GUUCCGUUGGCGUAAUGGUAACGCGACUCCCUCCUAAGGAGAAGACUGCGGGUGCGAGUCCCGUACGGAACG, for which the yeast fitness stood at 0.531.

Regarding GUUCCGUUGGCGUAAUGGUAACGCGCCUCCCUCCUAAGGAGAAGACUGCGGGUUCGAGUCCCGUACGGAACG, the yeast fitness was 0.988.

GUUCCGUUGGCGUAAUGGUAACGCGCCUCCCUCCUCAGGAGAAGACUGCGGGUUCGAGUCCCGAACGGACCG: the yeast fitness was at most 0.5.

Consider GUUCCGUUGGCGUAAUGGUAACGCGACUCCCUCCGAUGGAGAAGACUGCGGGUUCCAGUCCCGUGCGGAACG, for which the yeast fitness was at most 0.5.

On to GUUCCGUUGGCGUAAUGGUAACGCGCCUCCCUCCUAAGGUGAAGACUGCGGGUUCGAGUUCCGUACGGCACG, for which the yeast fitness was determined as 0.535.

GUUCCGUUGGCGUAAUGGUAACGCGACUCCCUCCUAAGGAGAAGACGGCGGGUCCGAGUCCCGUACGGAACG: the yeast fitness is at most 0.5.

GUUCCGUUGGCGUAAUGGUAACGCGCCUCCCUCCUCAGGAGAAGACUGCGGGUUCGAGUCCCGUUCGAAACG: the yeast fitness is at most 0.5.

For GUUCCGUUGGCGUAAUGGUAACGCGCCUCCCUCCUAGGGAGAAGACUGCGGGUUCGAGUCCCGUACGGAACG, the yeast fitness turned out to be 0.634.

Take GUUCCGUUGGCGUAAUGGUAACGCGCCUCCCUCCUAAGGAGCAGACUGCGGGUUCGAGUCCCGUACGGACCG: the yeast fitness was 0.757.

On to GUUCCGUUGGCGUAAUGGUAACGCGCCUCCCUCCUAAGGGGAAGACUGCGGGUUCGCGUCCCGUACGGAACG, for which the yeast fitness was determined as 0.56.

As for GUUCCGUUGGCGUAAUGGUAACGCGACUCCCCCCUAAGGAGAAGACUGCGGGUUCGCGUCCUGUACGGAACG, the yeast fitness was at most 0.5.

As to GUUCCGUUGGCGUAAUGGUAACGCGCCUCCCUCCUACGGUGAAGACUGCGGGUUCGCGUCCCGGACGGAACG, the yeast fitness was at most 0.5.

For the variant GUUCCGUUGGCGUAAUGGUAACGCGACUCCCUCCUAAGGAGAAGACUGCGGGUUCGAGACCCGUACGGAACG, the yeast fitness was determined as 0.822.

GUUCCGUUGGCGUAAUGGUAACGCGCCUCCCUCCUGAGGAGAAGACUGCGGGUUCGAGUCCCGUACGGAACG: the yeast fitness was 0.856.

Regarding GUUCCGUUGGCGUAAUGGUAACGCGACUCCCUCCUAAGGAGAAGACUGCGGGUACGAGUCCCGUACGGAUCG, the yeast fitness was 0.69.

As to GUUCCGUUGGCGUAAUGGUAACGCGCCUCCCUCCUAAGGCGAAGACUGCGGGUUCGAGUCCCGUACGGAACG, the yeast fitness turned out to be 0.941.

On to GUUCCGUUGGCGUAAUGGUAACGCGCCUCCCUCCUAAGGUGAAGACUGCGGGUUCGAGUCCCGUACGGAACG, for which the yeast fitness stood at 0.846.

Consider GUUCCGUUGGCGUAAUGGUAACGCGCCUCCCUCCUACGGCGAAGACUGCGGGUUCGCGUCCCGGACGGAACG, for which the yeast fitness stood at 0.614.

For the variant GUUCCGUUGGCGUAAUGGUAACGCGACUCCCUCCUAAGGAGAAGACUGCGGGUUCGAGUCCCGCACGGAACG, the yeast fitness worked out at 0.856.

On to GUUCCGUUGGCGUAAUGGUAACGCGCCUCCCUCCUCAGGAGAAGACUGCGGGUUCCAGUCCCGUACGGAACG, for which the yeast fitness came to 0.633.

For the variant GUUCCGUUGGCGUAAUGGUAACGCGACUCCCUCCUAAGGAGAAGACUGCGGGAUCGAGUCCCGUACGGAACG, the yeast fitness is 0.557.

With GUUCCGUUGGCGUAAUGGUAACGCGACUCCCUCCUAAGGAGAAGACUGCGGGGUCGAGUCCCGUACGGAACG, the yeast fitness was found to be 0.704.

Take GUUCCGUUGGCGUAAUGGUAACGCGACUCCCUCCCAAGGAGAAGUCUGCGGGUUCGAGUCCCGUCCGGAACG: the yeast fitness is at most 0.5.

Regarding GUUCCGUUGGCGUAAUGGUAACGCGACUCCCCCCUAAGGAGAAGACUGCGGGUUCGCGUCCCGUACAGUACG, the yeast fitness is at most 0.5.

Consider GUUCCGUUGGCGUAAUGGUAACGCGCCUCCCUCCUAUGGAGAAGACUGCGGGUACGAGUCCCGUACGGAACG, for which the yeast fitness was at most 0.5.

Take GUUCCGUUGGCGUAAUGGUAACGCGACUCCCUCCAAAGGAGAAGACUCCGGGUUCGAGUCCCGUACGGAACG: the yeast fitness is at most 0.5.

As to GUUCCGUUGGCGUAAUGGUAACGCGCCUCCCUCCUAGGGAGAAGACUGCGGGUUCGAGUCCCGUACGGUACG, the yeast fitness came to 0.665.

As to GUUCCGUUGGCGUAAUGGUAACGCGCCUCCCUCCUAAGGCGAGAACUGCGGGUUCGAGUCCCGUACGGAACG, the yeast fitness was at most 0.5.

As to GUUCCGUUGGCGUAAUGGUAACGCGCCUCCCUCCUAGGGAGAAGACUGCGGGUUCGAGUACCGUACGGAACG, the yeast fitness was at most 0.5.

Consider GUUCCGUUGGCGUAAUGGUAACGCGACUCCCCCCUAAGGAGAAGACUGGGGGUUCGAGUCCCGUACGGAACG, for which the yeast fitness worked out at 0.575.

With GUUCCGUUGGCGUAAUGGUAACGCGACUCCCUCCUAAGGAGAAGACGGCGGGUUCGAGUCCCGUACGGAACG, the yeast fitness stood at 0.661.

With GUUCCGUUGGCGUAAUGGUAACGCGACUCCCUCCUAAGGAGAAGACCGCGGGUUCGAGUCCCGUACGGAACG, the yeast fitness came to 0.994.

With GUUCCGUUGGCGUAAUGGUAACGCGCCUCCCUCCUUAGGUGAAGACUGCGGGUUCGAGUCCCGUACGGAACG, the yeast fitness is 0.603.

On to GUUCCGUUGGCGUAAUGGUAACGCGACUCCCUCCCAAGGAGAAGUCUGCGGGUUCGAGUCCCGUACGGAACG, for which the yeast fitness stood at 0.746.

The record behind these values is the RNAGym collection of RNA variant scans (doi:10.1126/science.aae0568).
